Assay outcomes from PubChem.
TAAR1 antag – antagonists of human TAAR1. CHO RD-HGA16 TAAR1, Fluo-8 calcium fluorescence, antagonist. inhibition, % at 3 µM. 360,000 tested, 1.5% active;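 active = inhibition above a per-plate cutoff, the mean inhibition of test compounds on that plate plus 3 SD, cut at about 49% in these data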;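 also: 0% = DMSO plus EC80 beta-PEA response and 100% = DMSO alone without agonist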
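Test system – hTAAR1-expressing CHO RD-HGA16 cells, Gα16-coupled · Reagent – β-PEA at EC80 concentration, post-compound challenge · Compound dosing – 3 µM, single point · Timing – 140 s kinetic read after compound, 140 s after agonist · Detection – Fluo-8 intracellular calcium dye fluorescence, real-time kinetic reads · Control set – DMSO and EC80 PEA controls · Repeats – n of 1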
GPR7 antagonist – antagonists of human GPR7 (neuropeptides B/W receptor 1); inhibition, % at 4.4 µM; GPR7-expressing cells, fluorescence antagonist assay; P48145; 290,000 tested, 1.1% active; in the data active = inhibition above about 16%, passing the limit was not always enough;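 also: cells stimulated with the agonist NPW; 0% = agonist with vehicle and 100% = vehicle without agonist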
TAAR1 ag – agonists of human TAAR1 | Q96RJ0 | CHO RD-HGA16 TAAR1, Fluo-8 calcium fluorescence; vehicle wells 0%, saturating PEA agonist 100% | activation, % at 3 µM | 360,000 tested, 0.99% active;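 active = activation above the mean activation of all test compounds in the run plus 3 SD, cut at about 38% in these data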
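Test system: RD-HGA16 (CHO) cells co-expressing Gα16 and hTAAR1 | Doses: Single dose, 3 µM | Schedule: 17-24 h seeding, 75 min 37 °C dye, 30 min RT | Evaluation: % activation from peak over basal fluorescence ratio, DMSO-to-PEA scaled | Technique: Kinetic Fluo-8 calcium fluorescence | Benchmarks: Low control DMSO, high control PEA (EC100)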
TRPN1 ag – zebrafish TRPN1 (NompC) channel agonism; HEK293 zebrafish TRPN1-YFP, Fluo-8 calcium fluorescence; 100% = response to 87 µM carbachol; activation, % at 3 µM; 220,000 tested, 0.18% active; AID 1424;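 active = activation above its plate's cutoff, the mean activation of test wells on that plate plus 3 SD, cut at about 19% in these data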;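 also: 0% = DMSO alone and 100% = 87 µM carbachol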
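Assay system: Zebrafish TRPN1-YFP in HEK293 cells | Incubation: Dye loading 1 h at 37 °C, then 30 min room temperature | Measured by: Kinetic Fluo-8 fluorescence, ex 470-495, em 515-575 nm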
TRPML3 ag – human mucolipin-3 channel agonism | Q8TDD5 | HEK293 TRPML3-YFP, Fluo-8 calcium fluorescence; 100% = the carbachol control signal | activation, % at 3 µM | 220,000 tested, 0.29% active | AID 1448;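 active = activation above its plate's cutoff, the mean activation of the plate's test wells plus 3 SD, cut at about 12% in these data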;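 also: 0% = DMSO only wells and 100% = carbachol wells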
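Material: TRPML3-YFP stable HEK293 cells | Dosing: One concentration, 3 µM nominal, 0.3% DMSO | Timing: 125 s total fluorescence read per well | Technique: Fluo-8 calcium dye fluorescence, ex 470-495, em 515-575 nm | Measure: Percent activation from peak-to-basal fluorescence ratio, scaled between DMSO and carbachol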
LANA-H2B inh – blocks KSHV LANA binding to histone H2A/H2B. cell-free LANA-H2A/H2B peptide, fluorescence polarization. 320,000 tested, 0.6% active. AID 2629. inhibition, % (test concentration not listed); in the data active = inhibition mostly above about 10%, no sharp cut-off; inactive = mostly below about 6.7%
Target sequence (Q9QR71 whole entry, looked up): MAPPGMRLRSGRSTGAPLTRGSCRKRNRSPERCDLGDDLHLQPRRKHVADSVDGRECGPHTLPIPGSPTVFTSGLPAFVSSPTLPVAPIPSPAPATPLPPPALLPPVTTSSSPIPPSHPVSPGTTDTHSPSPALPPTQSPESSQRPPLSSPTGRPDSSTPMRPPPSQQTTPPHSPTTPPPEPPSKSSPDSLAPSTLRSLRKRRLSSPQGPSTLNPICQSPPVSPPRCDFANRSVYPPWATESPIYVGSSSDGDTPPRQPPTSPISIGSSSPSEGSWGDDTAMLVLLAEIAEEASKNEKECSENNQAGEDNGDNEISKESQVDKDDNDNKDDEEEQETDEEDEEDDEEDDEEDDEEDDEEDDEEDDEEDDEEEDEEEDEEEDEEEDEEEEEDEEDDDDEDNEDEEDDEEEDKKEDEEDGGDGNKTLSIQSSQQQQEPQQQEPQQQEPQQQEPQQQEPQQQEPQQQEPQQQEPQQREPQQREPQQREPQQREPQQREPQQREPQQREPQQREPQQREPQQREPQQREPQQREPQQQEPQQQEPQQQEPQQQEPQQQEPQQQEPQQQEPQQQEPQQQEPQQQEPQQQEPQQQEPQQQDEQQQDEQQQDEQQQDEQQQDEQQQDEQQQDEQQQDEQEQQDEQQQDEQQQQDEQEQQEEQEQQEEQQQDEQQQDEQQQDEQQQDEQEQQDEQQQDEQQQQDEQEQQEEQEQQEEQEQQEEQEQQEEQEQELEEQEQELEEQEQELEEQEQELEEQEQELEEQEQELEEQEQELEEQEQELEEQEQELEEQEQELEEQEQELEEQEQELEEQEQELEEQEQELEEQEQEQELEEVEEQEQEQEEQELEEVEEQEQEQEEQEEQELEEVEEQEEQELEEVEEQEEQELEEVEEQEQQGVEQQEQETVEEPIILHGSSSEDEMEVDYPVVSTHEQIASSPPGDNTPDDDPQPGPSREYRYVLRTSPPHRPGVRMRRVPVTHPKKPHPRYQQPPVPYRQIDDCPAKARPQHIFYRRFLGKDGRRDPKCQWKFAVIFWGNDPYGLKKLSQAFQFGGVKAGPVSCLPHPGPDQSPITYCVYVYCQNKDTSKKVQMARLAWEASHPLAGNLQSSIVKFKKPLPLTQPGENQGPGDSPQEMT
TAAR1 ag confirm – confirmation of human TAAR1 agonists; shares compounds with TAAR1 ag; CHO RD-HGA16 TAAR1, Fluo-8 calcium fluorescence; scaled: DMSO 0%, maximal phenethylamine 100%; activation, % at 3 µM; 2,400 tested, 82% active;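 active = activation above a cutoff set at the run's mean compound activation plus 3 SD, cut at about 39% in these data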
Ga16 nonsel ag – nonselective agonist in parental cells, TAAR1 agonist counter-screen | 2,400 tested, 50% active | activation, % at 3 µM | CHO-Ga16 parental, Fluo-8 calcium fluorescence; normalized to maximal ATP response, DMSO zero | AID 651787 | shares compounds with TAAR1 ag;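 active = activation above the run cutoff, the mean activation over all tested wells plus 3 SD, cut at about 12% in these data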;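 also: 0% = DMSO wells and 100% = maximal ATP response on the peak over basal ratio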
TAAR1 desensitize – counter-screen for human TAAR1 agonists: agonists that desensitize TAAR1; shares compounds with TAAR1 ag; CHO RD-HGA16 hTAAR1, Fluo-8 calcium, beta-PEA response inhibition; inhibition, % at 3 µM; 2,400 tested, 46% active; AID 651951;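 active = inhibition above the run cutoff, the mean inhibition of all test compounds plus 3 SD, cut at about 49% in these data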;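 also: beta-PEA stimulus applied at its EC80; loss of beta-PEA calcium signal after compound pretreatment read as receptor desensitization; 0% = DMSO with beta-PEA at EC80 and 100% = DMSO alone without agonist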
Ga16 antag count – counter-screen for TAAR1 agonists: nonselective Ga16 antagonists | 2,400 tested, 39% active | shares compounds with TAAR1 ag | CHO-Ga16 ATP-induced calcium, Fluo-8 fluorescence | inhibition, % at 3 µM | AID 651952;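 active = inhibition above the plate's mean compound inhibition plus 3 SD, computed per plate, cut at about 22% in these data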;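 also: 0% = EC80 ATP with DMSO and 100% = DMSO wells without ATP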
Active calls of the source: *; . = no result given. An excerpt weighted towards active compounds, which were near 3.4% of everything screened.

SMILES	TAAR1 antag	GPR7 antagonist	TAAR1 ag	TRPN1 ag	TRPML3 ag	LANA-H2B inh	TAAR1 ag confirm	Ga16 nonsel ag	TAAR1 desensitize	Ga16 antag count
O=C(NCCc1ccccc1Cl)[C@@H]1CCCN1C(=O)[C@H](Cc1cccnc1)NC(=O)N1CCOCC1	11	.	49*	.	.	.	77*	0	46	5
Cc1ccc(N=Nc2ccc(O)c3ncccc23)cc1	82*	-17	63*	0	0	-10	5	4	48	51*
Cn1cc(CCOCc2ccccc2)c2ccccc21	-13	.	-1	.	.	.	.	.	.	.
Cc1cc([N+](=O)[O-])ccc1NC(=O)C(C)NC1CCCCC1 (centres undefined)	-3	-5	0	.	.	-5	.	.	.	.
COc1ccc(OC)c(N(CC(=O)NCCc2ccc(OC)c(OC)c2)S(=O)(=O)c2ccccc2)c1	23	-10	7	.	.	3	.	.	.	.
COc1c(O)cc2oc(-c3ccc(O)cc3)cc(=O)c2c1O	8	.	8	.	.	5	.	.	.	.
CCc1nc2ccc(C(=O)N(C)CC(=O)Nc3ccc(F)c(F)c3F)cc2nc1CC	-13	.	1	.	.	.	.	.	.	.
O=C(Cc1ccc(Cl)cc1)NC1CCCCCC1	-13	-5	2	.	.	3	.	.	.	.
Cc1cnn(C(=S)NCCc2ccccc2)c1	32	-13	48*	-1	0	2	30	5	25	18
O=C(O)C1CCCCC1C(=O)NCCc1cccc(Cl)c1 (centres undefined)	68*	-4	90*	2	0	2	88*	2	70*	-1
CCc1nc2c(OCC3CCCCC3)cccn2c1N(C)C(=O)c1ccc(C)cc1	-10	.	13	.	.	.	.	.	.	.
NC(CCc1ccccc1)c1csc(Nc2ccc(C(F)(F)F)cn2)n1 (centres undefined)	21	.	56*	.	.	.	40*	25*	40	36*
Cc1cc2c(c(=O)o1)[C@@]1(C(=O)N(C)c3ccc([N+](=O)[O-])cc31)C1=C(CCCC1=O)O2	-5	.	1	.	.	.	.	.	.	.
COC(=O)C1=C(C)N(Cc2cccc(C(F)(F)F)c2)C(=NCc2cc(OC)c(OC)c(OC)c2)NC1c1ccccc1 (centres undefined)	7	.	44*	.	.	.	13	11	15	21
Cc1cccc(OCC(=O)NNC(=O)c2cc3ccccc3oc2=O)c1	10	-7	64*	-1	1	-5	84*	18*	36	2
O=C(NC(=S)NNC(=O)c1ccc(Cl)cc1Cl)c1cccnc1	-9	-9	2	-2	1	.	.	.	.	.
CCOc1cccc(-c2cc(NCCc3ccccn3)n3nccc3n2)c1	-8	.	4	.	.	.	.	.	.	.
S=C1SCN(CCc2ccccc2)CN1CCc1ccccc1	86*	.	82*	.	.	.	90*	5	92*	15
COC(=O)[C@H]1[C@@H](O)[C@@]2(O)c3c(OC)cc(OC)cc3O[C@@]2(c2ccc(OC)cc2)[C@@H]1c1ccc(F)cc1	-24	.	3	.	.	.	.	.	.	.
CCC(C)(C(=O)NC1CCCC1)N(Cc1cccs1)C(C)=O (centres undefined)	1	-10	1	0	0	-5	.	.	.	.
OC(c1ccccc1)(c1ccccc1)C1CCN(CCCOc2ccc(C(F)(F)F)cc2)CC1	38	.	43*	.	.	.	9	19*	17	38*
CCCCCCCCCCCCCCC(O)C[N+](C)(CCO)CCO (centres undefined)	77*	.	54*	.	.	.	18	4	36	30*
